Assay results: PMC8286641 (European Journal of Drug Metabolism and Pharmacokinetics, 2021)

Experiments:
[1] = target: T1, ENT1 (Homo sapiens, UniProt Q99808); experiment: Inhibition of ENT1-mediated [3H]-uridine uptake in HAP1 ENT2-KO cells; type: cell-based; details: 10 µM TKI; for % inhibition of ENT1 activity (mean ± SD): HAP1-ENT2 KO cells, [3H]-uridine uptake 5 min at 37 °C; for ENT1 inhibitor class / Effect on ENT1 activity (in words): HAP1 ENT2-KO cells
T1 sequence (Q99808 1-456): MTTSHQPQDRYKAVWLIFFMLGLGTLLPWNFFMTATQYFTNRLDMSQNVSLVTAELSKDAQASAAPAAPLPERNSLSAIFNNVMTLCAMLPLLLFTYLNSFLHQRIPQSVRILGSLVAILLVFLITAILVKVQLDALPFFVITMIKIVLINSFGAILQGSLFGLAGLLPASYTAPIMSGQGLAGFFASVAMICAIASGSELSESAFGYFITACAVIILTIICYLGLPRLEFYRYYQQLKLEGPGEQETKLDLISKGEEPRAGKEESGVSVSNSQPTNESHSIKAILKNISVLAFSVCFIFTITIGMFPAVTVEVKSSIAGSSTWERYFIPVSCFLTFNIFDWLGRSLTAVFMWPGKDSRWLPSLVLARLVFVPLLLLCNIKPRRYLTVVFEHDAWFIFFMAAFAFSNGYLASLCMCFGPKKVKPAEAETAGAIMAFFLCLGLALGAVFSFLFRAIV

[2] = target: T1, ENT1; experiment: Prediction of in vivo ENT1 inhibition; details: predicted if Imax,u/IC50 ≥ 0.1
Procedure, shortened: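 Unbound peak plasma level (Imax,u) was obtained from literature Cmax and unbound fraction and divided by in vitro ENT1 IC50. Inhibition was predicted when the ratio was ≥ 0.1, following FDA drug-interaction guidance.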

[3] = Maximum plasma concentration of TKIs; type: in vivo; details: from Cmax and fu
[4] = plasma; ref 43-47 (Reference column, one per TKI); cited from earlier work
[5] = target: T2, ENT2 (Homo sapiens, UniProt Q14542); experiment: Prediction of in vivo ENT2 inhibition; details: Imax,u/IC50 greater than 0.1
T2 sequence (Q14542 1-456): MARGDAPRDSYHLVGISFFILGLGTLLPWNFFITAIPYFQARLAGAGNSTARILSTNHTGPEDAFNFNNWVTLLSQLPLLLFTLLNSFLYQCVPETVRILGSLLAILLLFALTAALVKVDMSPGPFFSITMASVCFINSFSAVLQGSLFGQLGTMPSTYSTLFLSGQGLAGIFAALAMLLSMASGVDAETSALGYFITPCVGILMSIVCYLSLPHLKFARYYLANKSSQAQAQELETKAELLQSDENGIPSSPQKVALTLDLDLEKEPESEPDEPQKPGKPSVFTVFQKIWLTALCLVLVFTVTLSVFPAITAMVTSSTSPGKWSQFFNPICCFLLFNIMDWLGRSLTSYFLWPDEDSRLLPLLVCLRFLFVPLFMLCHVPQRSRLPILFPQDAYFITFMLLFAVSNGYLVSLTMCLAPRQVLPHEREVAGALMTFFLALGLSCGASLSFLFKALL
Procedure, shortened: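 Imax,u from literature Cmax and unbound fraction was divided by ENT2 IC50, using the FDA guidance threshold of 0.1. […] Uptake was counted by scintillation, normalised to protein, and fitted to a four-parameter logistic curve; three independent assays.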

[6] = test system: ENT1/ENT2; experiment: Lorlatinib accumulation assay in HAP1 wild-type, ENT1-KO and ENT2-KO cells; type: cell-based, human; details: 10 µM lorlatinib, ENT1-KO, ENT2-KO cells
Procedure, shortened: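 HAP1 wild-type, ENT1-KO and ENT2-KO cells were grown in Iscove's modified Dulbecco's medium with 10% fetal calf serum and penicillin/streptomycin. Cells were exposed to 10 µM test compound for 5 min at 37 °C, without or with 0.1 µM (ENT1) or 100 µM (ENT1/ENT2) NBMPR. They were then washed twice in ice-cold PBS and lysed in distilled water. Lysates underwent acetonitrile extraction, and compound was quantified by LC–MS/MS (C18 column, ESI+).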

SMILES	% inhibition of ENT1 activity (mean ± SD) [1] [%]	ENT1 inhibitor class [1]	further results
Cc1cc(Nc2ncc(Cl)c(Nc3ccccc3S(=O)(=O)C(C)C)n2)c(OC(C)C)cc1C1CCNCC1 [Ceritinib, ceritinib]	26.3 ± 1.7	weak (decreased ENT1 activity by less than 35% and can thus be considered as weak ENT1 inhibitors)	Effect on ENT1 activity (in words) [1]: only modestly decrease ENT1 activity
C[C@@H](Oc1cc(-c2cnn(C3CCNCC3)c2)cnc1N)c1c(Cl)ccc(F)c1Cl [Crizotinib, crizotinib]	34.7 ± 2.7	weak (decreased ENT1 activity by less than 35% and can thus be considered as weak ENT1 inhibitors)	Effect on ENT1 activity (in words) [1]: only modestly decrease ENT1 activity
COc1cc2nccc(Oc3ccc(NC(=O)C4(C(=O)Nc5ccc(F)cc5)CC4)cc3)c2cc1OC [Cabozantinib, cabozantinib]	48.8 ± 2.5	moderate (inhibit ENT1 activity by more than 35% but less than 60%)	
COc1cc(N2CCC(N3CCN(C)CC3)CC2)ccc1Nc1ncc(Cl)c(Nc2ccccc2P(C)(C)=O)n1 [Brigatinib, brigatinib]	52.5 ± 11.1	moderate (inhibit ENT1 activity by more than 35% but less than 60%)	
COc1cc2ncnc(Nc3ccc(F)c(Cl)c3)c2cc1NC(=O)/C=C/CN1CCCCC1 [Dacomitinib, dacomitinib]	43.9 ± 2.3	moderate (inhibit ENT1 activity by more than 35% but less than 60%)	
CCc1cc2c(cc1N1CCC(N3CCOCC3)CC1)C(C)(C)c1[nH]c3cc(C#N)ccc3c1C2=O [Alectinib, alectinib]	54.0 ± 4.9	moderate (inhibit ENT1 activity by more than 35% but less than 60%)	
CC#CC(=O)N1CCC[C@H]1c1nc(-c2ccc(C(=O)Nc3ccccn3)cc2)c2c(N)nccn12 [Acalabrutinib, acalabrutinib]	42.6 ± 10.4	moderate (inhibit ENT1 activity by more than 35% but less than 60%)	
CCN1CCN(Cc2ccc(Nc3ncc(F)c(-c4cc(F)c5nc(C)n(C(C)C)c5c4)n3)nc2)CC1 [Abemaciclib, abemaciclib]	25.0 ± 7.9	weak (decreased ENT1 activity by less than 35% and can thus be considered as weak ENT1 inhibitors)	
CN(C)C/C=C/C(=O)Nc1cc2c(Nc3ccc(F)c(Cl)c3)ncnc2cc1O[C@H]1CCOC1 [Afatinib, afatinib]	54.5 ± 2.4	moderate (inhibit ENT1 activity by more than 35% but less than 60%)	
CN1CCN(c2ccc(C(=O)Nc3n[nH]c4ccc(Cc5cc(F)cc(F)c5)cc34)c(NC3CCOCC3)c2)CC1 [Entrectinib, entrectinib]	22.9 ± 5.2		

Further lines, with some results ahead:

% inhibition of ENT1 activity (mean ± SD) [1] [%]	SMILES	ENT1 inhibitor class [1]	further results
46.9 ± 9.6	COC(=O)c1ccc2c(c1)NC(=O)/C2=C(\Nc1ccc(N(C)C(=O)CN2CCN(C)CC2)cc1)c1ccccc1 [Nintedanib, nintedanib]		
72.7 ± 1.1	C=CC(=O)N1CCC[C@@H](n2nc(-c3ccc(Oc4ccccc4)cc3)c3c(N)ncnc32)C1 [Ibrutinib, ibrutinib]	potent (inhibit ENT1 by more than 60%)	Predicted in vivo inhibition [2]: No; Imax,u (maximum unbound plasma concentration) [3]: 9.56 nM
61.0 ± 8.5	CCOc1cc2ncc(C#N)c(Nc3ccc(OCc4ccccn4)c(Cl)c3)c2cc1NC(=O)/C=C/CN(C)C [Neratinib, neratinib]	potent (inhibit ENT1 by more than 60%)	fu (unbound fraction) [4]: 0.01; Predicted in vivo inhibition [2]: No; Imax,u (maximum unbound plasma concentration) [3]: 1.46 nM
21.9 ± 13.3	N#CCC1(n2cc(-c3ncnc4[nH]ccc34)cn2)CN(C2CCN(C(=O)c3ccnc(C(F)(F)F)c3F)CC2)C1 [Itacitinib, itacitinib]	weak (decreased ENT1 activity by less than 35% and can thus be considered as weak ENT1 inhibitors)	
86.6 ± 6.4	C[C@H]1Oc2cc(cnc2N)-c2c(nn(C)c2C#N)CN(C)C(=O)c2ccc(F)cc21 [Lorlatinib, (10R)-7-amino-12-fluoro-2,10,16-trimethyl-15-oxo-10,15,16,17-tetrahydro-2H-8,4-(metheno)pyrazolo[4,3-h][2,5,11]-benzoxadiazacyclotetradecine-3-carbonitrile]	potent (inhibit ENT1 by more than 60%)	Predicted in vivo inhibition (in words) [5]: should also be clinically relevant; Predicted in vivo inhibition [2]: Yes; Cellular accumulation of lorlatinib ([6]; 5 min at 37 °C, without or with 0.1 or 100 µM NBMPR): similarly accumulate in HAP1 wild-type, ENT1-KO, and ENT2-KO cells; Substrate for ENT1/ENT2 ([6]; ± NBMPR): not a substrate for either ENT1 or ENT2; Imax,u (maximum unbound plasma concentration) [3]: 485 nM
32.3 ± 11.3	C=CC(=O)Nc1cc(Nc2nccc(-c3cn(C)c4ccccc34)n2)c(OC)cc1N(C)CCN(C)C [Osimertinib, osimertinib]	weak (decreased ENT1 activity by less than 35% and can thus be considered as weak ENT1 inhibitors)	
61.6 ± 8.1	C1=C/COCc2cc(ccc2OCCN2CCCC2)Nc2nccc(n2)-c2cccc(c2)COC/1 [Pacritinib, 11-(2-pyrrolidin-1-yl-ethoxy)-14,19-dioxa-5,7,26-triaza-tetracyclo[19.3.1.1(2,6).1(8,12)]heptacosa-1(25),2(26),3,5,8,10,12(27),16,21,23-decaene]	potent (inhibit ENT1 by more than 60%)	fu (unbound fraction) [4]: 0.011; Predicted in vivo inhibition [2]: No; Imax,u (maximum unbound plasma concentration) [3]: 247.5 nM
4.8 ± 8.3	C[C@@H]1CCN(C(=O)CC#N)C[C@@H]1N(C)c1ncnc2[nH]ccc12 [Tofacitinib, tofacitinib]		Effect on ENT1 activity (in words) [1]: failed to significantly alter ENT1 activity
17.8 ± 10.2	CN(C)C(=O)c1cc2cnc(Nc3ccc(N4CCNCC4)cn3)nc2n1C1CCCC1 [Ribociclib, ribociclib]		Effect on ENT1 activity (in words) [1]: failed to significantly alter ENT1 activity
21.4 ± 2.7	CNC(=O)c1cc(Oc2ccc(NC(=O)Nc3ccc(Cl)c(C(F)(F)F)c3)c(F)c2)ccn1 [Regorafenib, regorafenib]		
63.1 ± 5.9	COc1cc2nccc(Oc3ccc(NC(=O)NC4CC4)c(Cl)c3)c2cc1C(N)=O [Lenvatinib, lenvatinib]	potent (inhibit ENT1 by more than 60%)	fu (unbound fraction) [4]: 0.016; Predicted in vivo inhibition [2]: No
27.3 ± 10.9	CCCS(=O)(=O)Nc1ccc(F)c(C(=O)c2c[nH]c3ncc(-c4ccc(Cl)cc4)cc23)c1F [Vemurafenib, vemurafenib]	weak (decreased ENT1 activity by less than 35% and can thus be considered as weak ENT1 inhibitors)	
